Assay results: ChEMBL document CHEMBL3627671, “Novel derivatives of nitro-substituted salicylic acids: Synthesis, antimicrobial activity and cytotoxicity” (Bioorg Med Chem, 2015)
≈ marks a conversion by molar mass, not a printed value.

Legend:
Assay type in all cases: functional
[1] = system: Mycobacterium tuberculosis; test: Antimycobacterial activity against Mycobacterium tuberculosis H37Rv 331/88 after 14 days; conditions: H37Rv 331/88, 336 h
[2] = system: Mycobacterium tuberculosis; test: Antimycobacterial activity against Mycobacterium tuberculosis H37Rv 331/88 after 21 days; conditions: H37Rv 331/88, 504 h
Mycobacterium avium [3] = test: Antimycobacterial activity against Mycobacterium avium 330/80 after 14 days; conditions: 330/80, 336 h
Mycobacterium avium [4] = test: Antimycobacterial activity against Mycobacterium avium 330/80 after 21 days; conditions: 330/80, 504 h
Mycobacterium kansasii [5] = test: Antimycobacterial activity against Mycobacterium kansasii 235/80 after 7 days; conditions: 235/80, 168 h
In short: (§1)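 Šula's semisynthetic medium micromethod at 37 °C, read after 7, 14 and 21 days. The 1.0 McFarland suspension was diluted 10^-4. MIC determined. 6509/96 is a clinical isolate.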

Mycobacterium kansasii [6] = test: Antimycobacterial activity against Mycobacterium kansasii 235/80 after 14 days; conditions: 235/80, 336 h; in short: as §1
Mycobacterium kansasii [7] = test: Antimycobacterial activity against Mycobacterium kansasii 235/80 after 21 days; conditions: 235/80, 504 h; in short: as §1
Mycobacterium kansasii [8] = test: Antimycobacterial activity against Mycobacterium kansasii 6509/96 after 7 days; conditions: 6509/96, 168 h; in short: as §1
Mycobacterium kansasii [9] = test: Antimycobacterial activity against Mycobacterium kansasii 6509/96 after 14 days; conditions: 6509/96, 336 h; in short: as §1
Mycobacterium kansasii [10] = test: Antimycobacterial activity against Mycobacterium kansasii 6509/96 after 21 days; conditions: 6509/96, 504 h; in short: as §1
Staphylococcus aureus [11] = test: Antibacterial activity against Staphylococcus aureus CCM 4516/08 after 24 hrs by microdilution broth method; conditions: CCM 4516/08, 24 h
Staphylococcus aureus [12] = test: Antibacterial activity against Staphylococcus aureus CCM 4516/08 after 48 hrs by microdilution broth method; conditions: CCM 4516/08, 48 h
Staphylococcus aureus [13] = test: Antibacterial activity against methicillin-resistant Staphylococcus aureus H 5996/08 after 24 hrs by microdilution broth method; conditions: H 5996/08, 24 h
Staphylococcus aureus [14] = test: Antibacterial activity against methicillin-resistant Staphylococcus aureus H 5996/08 after 48 hrs by microdilution broth method; conditions: H 5996/08, 48 h
[15] = system: Staphylococcus epidermidis; test: Antibacterial activity against Staphylococcus epidermidis H 6966/08 after 24 hrs by microdilution broth method; conditions: H 6966/08, 24 h
In short: (§2)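 Mueller-Hinton broth microdilution (modified M07-A07), pH 7.4 (±0.2). Compounds dissolved in DMSO, tested at final 500 to 0.49 µmol/L. Inoculum in sterile water matched to 0.5 McFarland. Incubated in the dark, humid atmosphere, 35 °C, read at 24 and 48 h visually and at 540 nm. MIC taken as ≥95% growth reduction (IC95) versus control.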

[16] = system: Staphylococcus epidermidis; test: Antibacterial activity against Staphylococcus epidermidis H 6966/08 after 48 hrs by microdilution broth method; conditions: H 6966/08, 48 h; in short: as §2
Enterococcus sp. [17] = test: Antibacterial activity against Enterococcus sp. J 14365/08 after 24 hrs by microdilution broth method; conditions: J 14365/08, 24 h; in short: as §2
Enterococcus sp. [18] = test: Antibacterial activity against Enterococcus sp. J 14365/08 after 48 hrs by microdilution broth method; conditions: J 14365/08, 48 h; in short: as §2
Escherichia coli [19] = test: Antibacterial activity against Escherichia coli CCM4517 after 24 hrs by microdilution broth method; conditions: CCM4517, 24 h; in short: as §2
Escherichia coli [20] = test: Antibacterial activity against Escherichia coli CCM4517 after 48 hrs by microdilution broth method; conditions: CCM4517, 48 h; in short: as §2
Klebsiella pneumoniae [21] = test: Antibacterial activity against Klebsiella pneumoniae D 11750/08 after 24 hrs by microdilution broth method; conditions: D 11750/08, 24 h; in short: as §2
Klebsiella pneumoniae [22] = test: Antibacterial activity against Klebsiella pneumoniae D 11750/08 after 48 hrs by microdilution broth method; conditions: D 11750/08, 48 h; in short: as §2
Klebsiella pneumoniae [23] = test: Antibacterial activity against ESBL-positive Klebsiella pneumoniae J 14368/08 after 24 hrs by microdilution broth method; conditions: J 14368/08, 24 h; in short: as §2
Klebsiella pneumoniae [24] = test: Antibacterial activity against ESBL-positive Klebsiella pneumoniae J 14368/08 after 48 hrs by microdilution broth method; conditions: J 14368/08, 48 h; in short: as §2
Pseudomonas aeruginosa [25] = test: Antibacterial activity against Pseudomonas aeruginosa CCM 1961 after 24 hrs by microdilution broth method; conditions: CCM 1961, 24 h; in short: as §2
Pseudomonas aeruginosa [26] = test: Antibacterial activity against Pseudomonas aeruginosa CCM 1961 after 48 hrs by microdilution broth method; conditions: CCM 1961, 48 h; in short: as §2
Candida albicans [27] = test: Antifungal activity against Candida albicans ATCC 44859 after 24 hrs by microdilution broth method; conditions: ATCC 44859, 24 h
In short: (§3)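 CLSI M27-A3 broth microdilution in RPMI 1640 with glutamine, buffered to pH 7.0 with MOPS; DMSO diluent. Yeast inoculum 5 × 10^3 ± 0.2 CFU/mL. Moulds grown on Sabouraud agar 3–10 days before spore harvest, final inoculum 0.5-5 × 10^4 CFU/mL, checked in a Bürker chamber. Incubated dark, humid, 35 °C, read at 24 and 48 h visually and at 540 nm. MIC taken as ≥80% (yeasts) or ≥50% (filamentous) growth reduction versus control.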

Candida albicans [28] = test: Antifungal activity against Candida albicans ATCC 44859 after 48 hrs by microdilution broth method; conditions: ATCC 44859, 48 h; in short: as §3
Candida tropicalis [29] = test: Antifungal activity against Candida tropicalis 156 after 24 hrs by microdilution broth method; conditions: Candida tropicalis, 156, 24 h; in short: as §3
Candida tropicalis [30] = test: Antifungal activity against Candida tropicalis 156 after 48 hrs by microdilution broth method; conditions: Candida tropicalis, 156, 48 h; in short: as §3
Pichia kudriavzevii [31] = test: Antifungal activity against Candida krusei E28 after 24 hrs by microdilution broth method; conditions: E28, 24 h; in short: as §3
Pichia kudriavzevii [32] = test: Antifungal activity against Candida krusei E28 after 48 hrs by microdilution broth method; conditions: E28, 48 h; in short: as §3
Nakaseomyces glabratus [33] = test: Antifungal activity against Candida glabrata 20/I after 24 hrs by microdilution broth method; in short: as §3
Nakaseomyces glabratus [34] = test: Antifungal activity against Candida glabrata 20/I after 48 hrs by microdilution broth method; in short: as §3
Trichosporon asahii [35] = test: Antifungal activity against Trichosporon asahii 1188 after 24 hrs by microdilution broth method; conditions: Trichosporon asahii, 1188, 24 h; in short: as §3
Trichosporon asahii [36] = test: Antifungal activity against Trichosporon asahii 1188 after 48 hrs by microdilution broth method; conditions: Trichosporon asahii, 1188, 48 h; in short: as §3
Aspergillus fumigatus [37] = test: Antifungal activity against Aspergillus fumigatus 231 after 24 hrs by microdilution broth method; conditions: Aspergillus fumigatus, 231, 24 h; in short: as §3
Aspergillus fumigatus [38] = test: Antifungal activity against Aspergillus fumigatus 231 after 48 hrs by microdilution broth method; conditions: Aspergillus fumigatus, 231, 48 h; in short: as §3
Lichtheimia corymbifera [39] = test: Antifungal activity against Absidia corymbifera 272 after 24 hrs by microdilution broth method; conditions: Lichtheimia corymbifera, 272, 24 h; in short: as §3
Lichtheimia corymbifera [40] = test: Antifungal activity against Absidia corymbifera 272 after 48 hrs by microdilution broth method; conditions: Lichtheimia corymbifera, 272, 48 h; in short: as §3
[41] = system: Trichophyton mentagrophytes; test: Antifungal activity against Trichophyton mentagrophytes 445 after 24 hrs by microdilution broth method; conditions: Trichophyton mentagrophytes, 445, 24 h
[42] = system: Trichophyton mentagrophytes; test: Antifungal activity against Trichophyton mentagrophytes 445 after 48 hrs by microdilution broth method; conditions: Trichophyton mentagrophytes, 445, 48 h

Work on O=C(Nc1ccc([N+](=O)[O-])cc1)c1cc([N+](=O)[O-])ccc1O yielded an MIC [1] of 62.5 µM (≈ 19 µg/mL), an MIC [2] of 125 µM (≈ 37.9 µg/mL) and an MIC (Mycobacterium avium [3]) of 250 µM (≈ 75.8 µg/mL). For the same compound, the MIC (Mycobacterium avium [4]) was 250 µM (≈ 75.8 µg/mL), the MIC (Mycobacterium kansasii [5]) was 16 µM (≈ 4.85 µg/mL) and the MIC (Mycobacterium kansasii [6]) was 62.5 µM (≈ 19 µg/mL). The MIC (Mycobacterium kansasii [7]) was 125 µM (≈ 37.9 µg/mL), the MIC (Mycobacterium kansasii [8]) was 62.5 µM (≈ 19 µg/mL) and the MIC (Mycobacterium kansasii [9]) was 125 µM (≈ 37.9 µg/mL). It also gave an MIC (Mycobacterium kansasii [10]) of 125 µM (≈ 37.9 µg/mL), an MIC (Staphylococcus aureus [11]) of 250 µM (≈ 75.8 µg/mL) and an MIC (Staphylococcus aureus [12]) of 250 µM (≈ 75.8 µg/mL). For the same compound, the MIC (Staphylococcus aureus [13]) was 250 µM (≈ 75.8 µg/mL), the MIC (Staphylococcus aureus [14]) was 250 µM (≈ 75.8 µg/mL) and the MIC [15] was 500 µM (≈ 152 µg/mL). The MIC [16] was 500 µM (≈ 152 µg/mL), the MIC (Enterococcus sp. [17]) was greater than 500 µM and the MIC (Enterococcus sp. [18]) was greater than 500 µM. The MIC (Escherichia coli [19]) was greater than 500 µM, the MIC (Escherichia coli [20]) was greater than 500 µM and the MIC (Klebsiella pneumoniae [21]) was greater than 500 µM. The MIC (Klebsiella pneumoniae [22]) was greater than 500 µM, the MIC (Klebsiella pneumoniae [23]) was greater than 500 µM and the MIC (Klebsiella pneumoniae [24]) was greater than 500 µM. For the same compound, the MIC (Pseudomonas aeruginosa [25]) was greater than 500 µM, the MIC (Pseudomonas aeruginosa [26]) was greater than 500 µM and the MIC (Candida albicans [27]) was greater than 500 µM. It also gave an MIC (Candida albicans [28]) greater than 500 µM, an MIC (Candida tropicalis [29]) greater than 500 µM and an MIC (Candida tropicalis [30]) greater than 500 µM. It also gave an MIC (Pichia kudriavzevii [31]) greater than 500 µM, an MIC (Pichia kudriavzevii [32]) greater than 500 µM and an MIC (Nakaseomyces glabratus [33]) greater than 500 µM. It also gave an MIC (Nakaseomyces glabratus [34]) greater than 500 µM, an MIC (Trichosporon asahii [35]) greater than 500 µM and an MIC (Trichosporon asahii [36]) greater than 500 µM. The MIC (Aspergillus fumigatus [37]) was greater than 500 µM, the MIC (Aspergillus fumigatus [38]) was greater than 500 µM and the MIC (Lichtheimia corymbifera [39]) was greater than 500 µM. The MIC (Lichtheimia corymbifera [40]) was greater than 500 µM, the MIC [41] was greater than 500 µM and the MIC [42] was greater than 500 µM.
